Assay results reported in ChEMBL document CHEMBL1177716, “Kinesin spindle protein (KSP) inhibitors with 2,3-fused indole scaffolds” (J Med Chem, 2010).
Calls of active or inactive are those of the source. No cut-off for these calls is given here.

Legend:
[1] = target: T1, Kinesin-like protein KIF11 (Homo sapiens, UniProt P52732); test: Inhibition of human C-terminally His6-tagged microtubule-activated KSP motor domain ATPase activity after 30 mins by luciferase-derived luminescence assay
T1 sequence (P52732 whole entry): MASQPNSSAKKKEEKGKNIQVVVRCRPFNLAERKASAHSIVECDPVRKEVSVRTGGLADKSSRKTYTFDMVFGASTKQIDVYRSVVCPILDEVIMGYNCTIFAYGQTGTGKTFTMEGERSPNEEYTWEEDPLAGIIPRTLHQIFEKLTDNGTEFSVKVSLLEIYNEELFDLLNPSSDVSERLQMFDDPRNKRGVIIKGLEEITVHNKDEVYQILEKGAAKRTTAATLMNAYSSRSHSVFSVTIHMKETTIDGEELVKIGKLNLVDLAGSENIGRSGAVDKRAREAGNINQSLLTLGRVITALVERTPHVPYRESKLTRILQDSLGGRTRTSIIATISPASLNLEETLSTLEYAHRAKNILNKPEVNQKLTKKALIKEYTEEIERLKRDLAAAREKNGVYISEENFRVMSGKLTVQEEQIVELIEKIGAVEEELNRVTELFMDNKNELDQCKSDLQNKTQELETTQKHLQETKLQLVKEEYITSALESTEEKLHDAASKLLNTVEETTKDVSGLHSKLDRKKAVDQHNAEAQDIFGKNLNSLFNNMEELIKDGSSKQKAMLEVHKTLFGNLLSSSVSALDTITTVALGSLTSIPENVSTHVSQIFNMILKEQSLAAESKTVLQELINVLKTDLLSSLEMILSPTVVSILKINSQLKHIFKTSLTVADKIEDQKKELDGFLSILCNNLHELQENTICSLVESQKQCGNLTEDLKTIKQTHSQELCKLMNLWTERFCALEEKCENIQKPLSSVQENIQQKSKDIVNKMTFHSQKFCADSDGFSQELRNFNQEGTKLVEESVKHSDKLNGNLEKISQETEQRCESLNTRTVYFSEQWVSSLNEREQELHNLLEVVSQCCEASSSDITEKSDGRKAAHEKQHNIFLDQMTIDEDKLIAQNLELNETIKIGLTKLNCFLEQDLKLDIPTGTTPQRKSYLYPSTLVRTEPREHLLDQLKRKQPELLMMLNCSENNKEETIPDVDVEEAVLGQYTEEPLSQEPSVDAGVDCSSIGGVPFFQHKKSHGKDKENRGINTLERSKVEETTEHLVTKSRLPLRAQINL

[2] = system: HeLa; test: Cytotoxicity against human HeLa cells at 60 uM after 48 hrs […]; assay type: functional
[3] = system: HeLa; test: Cytotoxicity against human HeLa cells after 48 hrs […]; assay type: functional, cell-based; settings: for IC50: Homo sapiens, HeLa, 48 h
[4] = organism: Sus scrofa; test: Inhibition of pig brain topoisomerase 1-mediated supercoiled DNA relaxation after 20 mins by agarose gel electrophoresis analysis
In short: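 Supercoiled DNA was incubated with topo I, with or without test compound. Gel lanes included supercoiled DNA alone, DNA plus enzyme without compound, and DNA plus enzyme with camptothecin as the reference inhibitor.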

[5] = organism: Sus scrofa; test: Inhibition of pig brain topoisomerase 2-mediated supercoiled DNA relaxation after 20 mins by agarose gel electrophoresis analysis
In short: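 Supercoiled DNA was incubated with topo II, with or without test compound. Gel lanes included supercoiled DNA alone, DNA plus enzyme without compound, and DNA plus enzyme with AMSA as the reference inhibitor.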

[6] = system: HeLa; test: Cell cycle arrest in human HeLa cells assessed as accumulation at M phase at 36 uM after 20 hrs by DAPI staining relative to taxol; assay type: functional; settings: in the assay text read “at 32 uM” for “at 36 uM”
In short: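 HeLa cells were exposed to compound for 20 h and scored for M-phase arrest. Mitotic index was expressed as a percentage of the induction given by 0.1 μM taxol.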

[7] = system: HeLa; test: Cell cycle arrest in human HeLa cells assessed as accumulation at G2/M phase with incomplete chromosome condensation at 36 uM after 20 hrs by DAPI staining; assay type: functional, cell-based

Row | SMILES | IC50 [1] | inhibition at 60 µM [2] | IC50 [3] | other results
1 | Cc1ccc2[nH]c3ccc(C(F)(F)F)cc3c2c1 | 8.8 µM | < 50% |  | 
2 | COC(=O)c1ccc2c(c1)[nH]c1ccccc12 | 11 µM | < 50% |  | 
3 | FC(F)c1ccc2c(c1)[nH]c1ccccc12 | 0.87 µM |  | 46 µM | 
4 | Oc1ccc2c(c1)[nH]c1ccccc12 |  | < 50% |  | 
5 | Cc1cccc2c1[nH]c1ccccc12 | 23 µM | < 50% |  | 
6 | O=Cc1ccc2[nH]c3ccccc3c2c1 | 17 µM | < 50% |  | 
7 | O=Cc1ccc2c(c1)[nH]c1ccccc12 | 13 µM | < 50% |  | 
8 | c1ccc2c(c1)ccc1c3ccccc3[nH]c21 | 4.6 µM | < 50% |  | 
9 | CC(C)(C)c1ccc2c(c1)[nH]c1cc(C(F)(F)F)ccc12 | 1.4 µM | < 50% |  | 
10 | Cc1ccc2c(c1)[nH]c1ccc(C(F)(F)F)cc12 | 11 µM |  | 35 µM | 
11 | CCCCN1C(=O)[C@@H]2Cc3c([nH]c4ccccc34)[C@@H](c3cccc(O)c3)N2C1=O | 7.1 µM |  | 8.6 µM | 
12 | FC(F)(F)c1cccc2c1[nH]c1ccccc12 | 3.3 µM | < 50% |  | 
13 | COc1ccc2c(c1)[nH]c1c(C)nccc12 |  |  |  | inhibition [4]: Active; inhibition [5]: Active
14 | c1ccc2c(c1)[nH]c1c3c(ccc12)CCCC3 | 1.6 µM |  | 30 µM | 
15 | CC(C)(C)c1cccc2c1[nH]c1ccccc12 | 14 µM |  | 41 µM | 
16 | CC(C)(C)c1ccc2[nH]c3ccccc3c2c1 | 0.24 µM |  | 6.5 µM | Activity [6]: 76%; Activity [7]: Active

Further compounds by falling IC50 [1], results first:

Row | IC50 [1] | SMILES | inhibition at 60 µM [2] | IC50 [3] | other results
17 | 25 µM | c1ccc2c(c1)[nH]c1cc3c(cc12)CCCC3 | < 50% |  | 
18 | 22 µM | Cc1ccc2c(c1)[nH]c1ccccc12 | < 50% |  | 
19 | 11 µM | CC(C)(C)c1ccc2c(c1)[nH]c1ccc(C(=O)O)cc12 | < 50% |  | 
20 | 7.5 µM | Cc1ccc2c(c1)[nH]c1ccc(F)cc12 | < 50% |  | 
21 | 5.6 µM | Cn1c2ccccc2c2ccc(C(F)(F)F)cc21 | < 50% |  | 
22 | 3.2 µM | CC(C)(C)Oc1ccc2c(c1)[nH]c1ccccc12 | < 50% |  | inhibition (INH) [3]: <50%
23 | 2.8 µM | CCc1ccc2c(c1)[nH]c1ccccc12 | < 50% |  | 
24 | 1.6 µM | CC(=O)c1ccc2[nH]c3cc(C)ccc3c2c1 |  | 51 µM | 
25 | 1.5 µM | CC(C)c1ccc2c(c1)[nH]c1ccccc12 |  | 1.5 µM | 
26 | 0.51 µM | FC(F)(F)Oc1ccc2c(c1)[nH]c1ccccc12 |  | 29 µM | 
27 | 0.39 µM | COC(=O)c1ccc2[nH]c3cc(C(C)(C)C)ccc3c2c1 | < 50% |  | 
